Measured values: ChEMBL document CHEMBL3286259, “Synthesis and anticancer activity of some novel 5,6-fused hybrids of juglone based 1,4-naphthoquinones” (Eur J Med Chem, 2014)
Active and inactive are the calls of the source. No cut-off for these calls is given here.

Columns and labels:
[1] = Cytotoxicity against human ME180 cells assessed as inhibition of cell viability after 48 hrs by MTT assay; assay type: functional, cell-based; conditions: ME-180, 48 h
Summary of the method: (§1)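 Cells were counted by trypan blue exclusion, seeded at 1x10^4 cells per well, and exposed to a series of compound concentrations for 48 h at 37 °C in DMEM with 10% FBS. The medium was replaced with serum-free medium plus MTT (5 mg/ml reagent) for 4 h at 37 °C. Formazan was dissolved in DMSO for 10 min and A570 was read. IC50 came from a plot of % viability versus control against concentration.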

MCF7 [2] = test: Cytotoxicity against human MCF7 cells assessed as inhibition of cell viability after 48 hrs by MTT assay; assay type: functional, cell-based; conditions: MCF7, 48 h; summary of the method: as §1
HeLa = test: Cytotoxicity against human HeLa cells assessed as inhibition of cell viability after 48 hrs by MTT assay; assay type: functional, cell-based; summary of the method: as §1
MDA-MB-453 [3] = test: Cytotoxicity against human MDA-MB-453 cells assessed as inhibition of cell viability after 48 hrs by MTT assay; assay type: functional, cell-based; conditions: MDA-MB-453, 48 h; summary of the method: as §1
MDA-MB-231 [4] = test: Cytotoxicity against human MDA-MB-231 cells assessed as inhibition of cell viability after 48 hrs by MTT assay; assay type: functional, cell-based; conditions: MDA-MB-231, 48 h; summary of the method: as §1
PC-3 [5] = test: Cytotoxicity against human PC3 cells assessed as inhibition of cell viability after 48 hrs by MTT assay; assay type: functional, cell-based; conditions: PC-3, 48 h; summary of the method: as §1
HT-29 = test: Cytotoxicity against human HT-29 cells assessed as inhibition of cell viability after 48 hrs by MTT assay; assay type: functional, cell-based; conditions: HT-29, 48 h; summary of the method: as §1
MDA-MB-453 [6] = test: Induction of morphological changes in human MDA-MB-453 cells assessed as early apoptosis by measuring condensed chromatin, cell membrane blebbing, destructive fragmentation of nuclei at 5 uM after 48 hrs by acridine orange/ethidium bromide staining based fluorescence microscopy; assay type: functional
Summary of the method: (§2)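 Cells were seeded at 1×10^6 per well in 6-well plates and treated for 48 h. After a PBS wash they were stained with a 1:1 acridine orange/ethidium bromide mix for 5 min in the dark, washed again, and imaged by inverted fluorescence microscopy at 200X. Two thousand cells were counted and scored as viable, early apoptotic, late apoptotic or necrotic, expressed as %.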

MDA-MB-453 [7] = test: Induction of morphological changes in human MDA-MB-453 cells assessed as late apoptosis/necrosis at 10 uM after 48 hrs by acridine orange/ethidium bromide staining based fluorescence microscopy; assay type: functional, cell-based; summary of the method: as §2
MDA-MB-453 [8] = test: Cell cycle arrest in human MDA-MB-453 cells assessed as accumulation at G0/G1 phase at 5 uM after 48 hrs by flow cytometry (reference value: 62.6%); assay type: functional
Summary of the method: (§3)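 Cells were plated at […] per well in six-well plates and treated for 48 h. They were harvested by trypsinization, washed twice in PBS, and fixed in 70% ice-cold ethanol at −20 °C for 3 h. Cells were then incubated with propidium iodide cell-cycle reagent at 37 °C for 30 min, and DNA content was measured by flow cytometry. PC-3 assays were run in duplicate.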

MDA-MB-453 [9] = test: Cell cycle arrest in human MDA-MB-453 cells assessed as accumulation at S phase at 5 uM after 48 hrs by flow cytometry (reference value: 5.9%); assay type: functional; summary of the method: as §3
MDA-MB-453 [10] = test: Cell cycle arrest in human MDA-MB-453 cells assessed as accumulation at G2/M phase at 5 uM after 48 hrs by flow cytometry (reference value: 23.5%); assay type: functional; summary of the method: as §3
MDA-MB-453 [11] = test: Cell cycle arrest in human MDA-MB-453 cells assessed as accumulation at G0/G1 phase at 10 uM after 48 hrs by flow cytometry (reference value: 62.6%); assay type: functional; summary of the method: as §3
MDA-MB-453 [12] = test: Cell cycle arrest in human MDA-MB-453 cells assessed as accumulation at S phase at 10 uM after 48 hrs by flow cytometry (reference value: 5.9%); assay type: functional; summary of the method: as §3
MDA-MB-453 [13] = test: Cell cycle arrest in human MDA-MB-453 cells assessed as accumulation at G2/M phase at 10 uM after 48 hrs by flow cytometry (reference value: 23.5%); assay type: functional; summary of the method: as §3
MDA-MB-453 [14] = test: Cell cycle arrest in human MDA-MB-453 cells assessed as increase in accumulation at S phase after 48 hrs by flow cytometry; assay type: functional, cell-based; summary of the method: as §3
MDA-MB-453 [15] = test: Cell cycle arrest in human MDA-MB-453 cells assessed as increase in accumulation at G2/M phase after 48 hrs by flow cytometry; assay type: functional, cell-based; summary of the method: as §3
[16] = Retardation factor of the compound using hexane/ethyl acetate at ratio of 1.8:1 as solvent system; assay type: physicochemical
MCF7 [17] = test: Ratio of etoposide IC50 to compound IC50 for human MCF7 cells; assay type: functional
MDA-MB-453 [18] = test: Ratio of etoposide IC50 to compound IC50 for human MDA-MB-453 cells; assay type: functional
MDA-MB-231 [19] = test: Ratio of etoposide IC50 to compound IC50 for human MDA-MB-231 cells; assay type: functional
[20] = Retardation factor of the compound using hexane/ethyl acetate at ratio of 3:1 as solvent system; assay type: physicochemical
[21] = Retardation factor of the compound using hexane/ethyl acetate at ratio of 19:1 as solvent system; assay type: physicochemical
PC-3 [22] = test: Cell cycle arrest in human PC3 cells assessed as increase in accumulation at G2/M phase at 3 to 6 uM after 48 hrs by flow cytometry relative to control; assay type: functional; summary of the method: as §3
PC-3 [23] = test: Induction of morphological changes in human PC3 cells assessed as early apoptosis by measuring condensed chromatin, cell membrane blebbing, destructive fragmentation of nuclei at 3 uM after 48 hrs by acridine orange/ethidium bromide staining based fluorescence microscopy; assay type: functional; summary of the method: as §2
PC-3 [24] = test: Induction of morphological changes in human PC3 cells assessed as late apoptosis/necrosis at 6 uM after 48 hrs by acridine orange/ethidium bromide staining based fluorescence microscopy; assay type: functional, cell-based; summary of the method: as §2
PC-3 [25] = test: Cell cycle arrest in human PC3 cells assessed as accumulation at G0/G1 phase at 3 uM after 48 hrs by flow cytometry (reference value: 55%); assay type: functional; summary of the method: as §3
PC-3 [26] = test: Cell cycle arrest in human PC3 cells assessed as accumulation at S phase at 3 uM after 48 hrs by flow cytometry (reference value: 15.8%); assay type: functional; summary of the method: as §3
PC-3 [27] = test: Cell cycle arrest in human PC3 cells assessed as accumulation at G2/M phase at 3 uM after 48 hrs by flow cytometry (reference value: 20.9%); assay type: functional; summary of the method: as §3
PC-3 [28] = test: Cell cycle arrest in human PC3 cells assessed as accumulation at G0/G1 phase at 6 uM after 48 hrs by flow cytometry (reference value: 55%); assay type: functional; summary of the method: as §3
PC-3 [29] = test: Cell cycle arrest in human PC3 cells assessed as accumulation at S phase at 6 uM after 48 hrs by flow cytometry (reference value: 15.8%); assay type: functional; summary of the method: as §3
PC-3 [30] = test: Cell cycle arrest in human PC3 cells assessed as accumulation at G2/M phase at 6 uM after 48 hrs by flow cytometry (reference value: 20.9%); assay type: functional; summary of the method: as §3
PC-3 [31] = test: Ratio of etoposide IC50 to compound IC50 for human PC3 cells; assay type: functional

SMILES	IC50 [1] [µM]	IC50 (MCF7 [2]) [µM]	IC50 (HeLa) [µM]	IC50 (MDA-MB-453 [3]) [µM]	IC50 (MDA-MB-231 [4]) [µM]	IC50 (PC-3 [5]) [µM]	IC50 (HT-29) [µM]	also measured
COc1cccc2c1C(=O)c1c(O)c3c(c(O)c1C2=O)C[C@@](O)(C(=O)CO)C[C@@H]3O[C@H]1C[C@H](N)[C@H](O)[C@H](C)O1 [DOXORUBICIN]	0.39							
O=C1C=CC(=O)c2c(O)cccc21 [JUGLONE]	65.4	16.5	93.7	27.5	75.8	88.7	> 100	
CC1=CC(=O)c2c(ccc3c2OCC=C3)C1=O	25.9	11.7	> 100	10.9	18.3	24.5	34.6	Activity (MDA-MB-453 [6]): Active; Activity (MDA-MB-453 [7]): Active; Activity (MDA-MB-453 [8]): 45%; Activity (MDA-MB-453 [9]): 12.6%; Activity (MDA-MB-453 [10]): 31.3%; Activity (MDA-MB-453 [11]): 10.5%; Activity (MDA-MB-453 [12]): 21.5%; Activity (MDA-MB-453 [13]): 55.9%; Activity (MDA-MB-453 [14]): Dose-dependent effect; Activity (MDA-MB-453 [15]): Dose-dependent effect; Rf [16]: 0.39; Ratio IC50 (MCF7 [17]): 2; Ratio IC50 (MDA-MB-453 [18]): 1.1; Ratio IC50 (MDA-MB-231 [19]): 1.3
O=C1C=CC(=O)c2c1ccc1c2OC(CI)C1 (stereo unspecified)	9.4	13.4	27.4	20.8	29.2	12.7	31.3	Rf [16]: 0.48
COc1cc([C@@H]2c3cc4c(cc3[C@@H](O[C@@H]3O[C@@H]5CO[C@@H](C)O[C@H]5[C@H](O)[C@H]3O)[C@H]3COC(=O)[C@H]23)OCO4)cc(OC)c1O [ETOPOSIDE]	8.9		4.71	12.5				
Cc1cc2ccc3c(c2o1)C(=O)C=CC3=O	15	24.3	51.2	25.2	38.9	18.2	57.9	Rf [20]: 0.42
C=CCc1ccc2c(c1O)C(=O)C=CC2=O	82.9	58.2	> 100	53.7	> 100	92.9	> 100	Rf [21]: 0.39
O=C1C=CC(=O)c2c1ccc1c2OCC=C1	45.5	23.2	59.6	37.2	45.6	5.7	27.8	fold change (FC) (PC-3 [22]): 1.6; Activity (PC-3 [23]): Active; Activity (PC-3 [24]): Active; Activity (PC-3 [25]): 45.3%; Activity (PC-3 [26]): 15.4%; Activity (PC-3 [27]): 30.8%; Activity (PC-3 [28]): 46.7%; Activity (PC-3 [29]): 12.3%; Activity (PC-3 [30]): 32%; Rf [16]: 0.38; Ratio IC50 (PC-3 [31]): 2.5
CC1=CC(=O)c2c(O)cccc2C1=O [PLUMBAGIN]	43.4	12.2	59	34.6	51.1	17.2	26.2	
C=CCOc1cccc2c1C(=O)C=C(C)C2=O	46.7	14.7	78	29.3	36.1	34.2	33.7	Rf [20]: 0.45
C=CCc1ccc2c(c1O)C(=O)C=C(C)C2=O	60.8	11.6	60.8	39	62.9	16.8	63	Rf [21]: 0.35; Ratio (MCF7 [17]): 2
CC1=CC(=O)c2c(ccc3cc(C)oc23)C1=O	44.1	28.8	55.2	32.6	44	31.1	60.1	Rf [20]: 0.43
C=CCOc1cccc2c1C(=O)C=CC2=O	> 100	24	> 100	37.8	> 100	22.3	32.3	
CC1=CC(=O)c2c(ccc3c2OC(CI)C3)C1=O (stereo unspecified)	31.2	33.8	16.2	21.6	33.2	26.8	48.4	Rf [16]: 0.38
